FXIa inh 1536: blocks human coagulation factor XIa protease activity | 220,000 compounds, 0.14% hits | purified FXIa, Boc-Glu-Ala-Arg-AMC fluorogenic substrate | AID 798 | P03951 | inhibition, % at 5 µM;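 active means inhibition of at least 40%; inactive means inhibition below 40%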;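 further: fluorescence of freed AMC excited at 355 nm; 0% = enzyme without compound and 100% = no enzyme blank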
hK5 inh: blocks human kallikrein 5 protease activity. recombinant hK5, fluorogenic AMC substrate cleavage. AID 873. 210,000 compounds, 0.59% hits. inhibition, % at 5 µM;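 active means inhibition of 40% or more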;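 further: 0% = enzyme controls without compound and 100% = no-enzyme blanks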
STAT3 activator: activators of IL-6 induced STAT3 signaling | U3A cells, IL-6 STAT3-luciferase reporter, luminescence; 100% = signal with IL-6 EC80 alone | activation (% of control), % at 5.6 µM | 190,000 compounds, 0.91% hits;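 active means activation above the screen-wide mean of compound activation plus 3 SD, cut at about 130% in these data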;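 further: 0% = background luminescence of wells with medium and substrate only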
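Material: STAT3-luciferase reporter U3A cells. Controls: IL-6-treated wells, 100% activation. Read-out: % activation versus median of IL-6-stimulated wells. Probe or stimulus: IL-6 stimulus at 33 ng/mL final. Timing: compound 1 h, then IL-6 6 h at 37 °C. Signal: reporter luminescence signal.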
Thrombin inh: blocks human thrombin protease activity; AID 1046; P00734; alpha-thrombin, Boc-VPR-AMC fluorogenic substrate cleavage; inhibition, % at 5 µM; 220,000 compounds, 0.26% hits;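 active means inhibition at or above 40%; inactive means inhibition below 40%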;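 further: 0% = enzyme with no compound and 100% = wells without enzyme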
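signal = AMC fluorescence, 355/460 nm | material = human alpha-thrombin enzyme | control set = enzyme without compound as high, wells lacking enzyme as low | times = reaction at room temperature | read-out basis = percent inhibition scaled between no-compound controls and no-enzyme blanks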
FXIIa inh 1536: blocks human coagulation factor XIIa protease activity. purified FXIIa, Boc-QGR-AMC fluorogenic substrate, 2 h. 220,000 compounds, 0.3% hits. AID 800. inhibition, % at 5 µM; in the data active means inhibition above about 40%;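 further: 0% = enzyme with no compound and 100% = blank without enzyme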
Target sequence (P00748 20-372 limits assumed): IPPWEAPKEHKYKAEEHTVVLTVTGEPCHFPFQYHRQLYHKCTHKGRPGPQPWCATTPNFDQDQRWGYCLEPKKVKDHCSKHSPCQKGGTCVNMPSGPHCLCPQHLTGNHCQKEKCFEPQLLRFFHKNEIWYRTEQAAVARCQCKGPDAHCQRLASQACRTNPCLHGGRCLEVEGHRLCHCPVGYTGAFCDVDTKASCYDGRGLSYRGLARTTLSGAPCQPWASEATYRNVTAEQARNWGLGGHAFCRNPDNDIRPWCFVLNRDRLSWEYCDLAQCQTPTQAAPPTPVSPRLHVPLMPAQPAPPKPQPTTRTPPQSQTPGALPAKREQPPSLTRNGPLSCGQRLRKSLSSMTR
Target sequence (P00748 373-615 limits assumed): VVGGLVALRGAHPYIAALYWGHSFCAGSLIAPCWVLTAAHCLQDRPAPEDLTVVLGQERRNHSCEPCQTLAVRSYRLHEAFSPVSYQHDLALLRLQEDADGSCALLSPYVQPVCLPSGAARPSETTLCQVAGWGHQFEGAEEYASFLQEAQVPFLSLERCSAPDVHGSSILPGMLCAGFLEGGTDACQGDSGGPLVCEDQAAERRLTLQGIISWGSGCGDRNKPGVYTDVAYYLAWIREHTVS
AHR act: human AHR activation. P35869. AHR-responsive luciferase reporter cells, luminescence. activation, % at 5 µM. 320,000 compounds, 2.5% hits; in the data active means activation above about 47%;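 further: 0% = vehicle wells and 100% = reference agonist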
Active calls of the source: *; x = not tested or not shown. This is a sample that favours compounds with a hit; in the whole collection about 3.5% have one here.

SMILES	FXIa inh 1536	hK5 inh	STAT3 activator	Thrombin inh	FXIIa inh 1536	AHR act
CNC(=S)N1CCC(NC(=O)c2ccco2)CC1	44*	18	x	29	25	0
C/C(=N\NC(=O)Cc1ccccc1)c1ccc(Br)s1	x	x	x	x	x	20
Cc1ccccc1NC(=S)NC1CCN(Cc2ccccc2)CC1	26	-15	100	0	25	0
CC(C)(C)N(Cc1ccccc1)C(=O)COC(=O)CSc1ccc([N+](=O)[O-])cc1	x	x	x	x	x	1
O=C1OC(Nc2cc(Br)cc3cccnc23)c2ccccc21 (stereo unspecified)	-14	-7	133*	-5	1	28
COc1ccc(N2CCN(C(=O)c3cccnc3)CC2)c([N+](=O)[O-])c1	6	x	104	0	12	3
O=C(NNc1nc2ccccc2s1)Nc1ccc(F)cc1	0	22	x	-1	9	75*
Cc1ccc(NC(=S)Nc2cccc3cnccc23)cc1C	0	4	120	-1	6	36
CCC(CC)NC(=O)c1cc2c(C)nn(Cc3ccccc3Cl)c2s1	10	-30	107	1	15	4
COCCNC(=O)C(c1ccc(F)cc1)N(Cc1ccccc1)C(=O)CCC(=O)Nc1ccccn1 (stereo unspecified)	x	x	x	x	x	-3
CCCc1cc(-c2nc(-c3ccc(Br)cc3)cs2)ccn1	3	-11	75	-5	9	47*
Cc1nnc(SCCC(=O)Nc2nc(-c3ccccc3)ns2)s1	8	-23	116	-1	14	67*
Cn1c(C(=O)OCC(=O)NCc2ccc(F)cc2)cc2occc21	x	x	x	x	x	-1
Cc1c(C(=N)C(C#N)C#N)c(=N)oc2c1ccc1ccccc12	-6	4	x	-4	3	65*
Cc1ccc(S(=O)(=O)NC(C)C(=O)NC(C)c2cccs2)cc1 (stereo unspecified)	x	x	x	x	x	0
COc1ccc(Br)cc1C(=O)Nc1ccc(NC(=O)c2ccco2)cc1	-6	1	81	-5	7	36
Cc1cccc(N2C(=O)CSC23CCCCC3)c1	-2	-1	93	-4	10	1
O=C(NCc1cccc2[nH]ccc12)C1CCC(=O)N(CCc2ccccc2)C1 (stereo unspecified)	x	x	x	x	x	1
CC(C)CN(C(=O)COC(=O)c1cccc2ccccc12)c1c(N)n(Cc2ccccc2)c(=O)[nH]c1=O	x	x	x	x	x	3
Cc1cc(C)n(/N=C/c2ccccc2)c(=O)c1C#N	0	-11	80	-6	57*	-3
COc1ccc(NC(=O)Nc2cc(C)ccc2F)cc1OC	-2	-2	104	-1	4	52*
CCOC(=O)c1c(C)[nH]c(C)c1S(=O)(=O)N(C)CC(=O)Nc1cc(C)ccc1OC	x	x	x	x	x	55*
CC(C)CNC(=S)NC1CC2CCC(C1)N2Cc1ccccc1 (stereo unspecified)	5	-7	99	0	10	12
Cc1ccc(S(=O)(=O)CCC(=O)OC(C)C(=O)Nc2ccc(N3CCOCC3)cc2)cc1 (stereo unspecified)	x	x	x	x	x	0
CN(C)c1ccnc(NCc2ccccc2)c1C#N	11	-9	82	-1	14	1
SMILES	FXIa inh 1536	hK5 inh	STAT3 activator	Thrombin inh	FXIIa inh 1536	AHR act
Cc1nn(C)c(C(=O)N/N=C/c2cc3c(cc2Br)OCO3)c1Br	7	3	100	0	7	24
O=c1cc(-c2ccccc2F)oc2ccccc12	6	-13	101	1	14	2
Cc1ccc(N2C(=O)C3C(C2=O)C(C(=O)c2ccc(Cl)cc2)N2CCCC32)cc1 (stereo unspecified)	-6	-1	99	-4	-5	11
O=C(CCCN1C(=O)CCC1=O)Nc1ccc(Br)cc1F	-1	61*	95	10	16	1
O=C1CC(c2ccccc2)=Nc2ccccc2N1	3	4	94	-16	-7	75*
CC(=O)Nc1c(C(=O)O)[nH]c2ccccc12	7	72*	120	4	18	34
CCC1(O)CC(c2ccccc2)=NN1C(=O)c1ccccc1F (stereo unspecified)	x	x	x	x	x	2
Cc1ccc2c(C)c(C(=O)Nc3nnc(C)s3)oc2c1	23	-2	100	9	40*	14
CCc1cc(C(=O)Nc2ccc(C)cc2Br)cs1	7	-1	144*	1	18	2
CCN(CC(=O)Nc1ccccc1OC)C(=O)c1ccc(NS(=O)(=O)c2ccc(C(C)=O)cc2)cc1	x	x	x	x	x	1
CCOc1ccc(-c2nnc(-c3ccncc3)o2)cc1	-11	-19	89	-1	-6	61*
COc1ccc(C2CC(=O)Oc3c2c(=O)n(C)c2ccccc32)c(OC)c1OC (stereo unspecified)	-1	-4	101	-6	4	2
O=C(CSc1nc2ccccc2[nH]1)NCc1ccc2c(c1)OCO2	2	-16	98	-15	9	55*
CCOC(=O)N1CCN(CC(O)COc2c(C)cccc2C)CC1 (stereo unspecified)	9	-14	94	4	23	2
CCC(=O)Nc1ccc(/C(C)=N\NC(=O)c2ccc(C)s2)cc1	-7	-6	101	-3	2	54*
O=c1c2ccccc2nnn1-c1ccc(Br)cc1	3	3	x	-2	13	117*
C/C(N)=C(/C#N)C(=O)CSc1nc2ccccc2c(=O)n1-c1ccc(C)c(Cl)c1	-6	-2	103	-5	6	2
CSC(=Nc1ccccc1)C(C#N)c1nc2ccccc2[nH]1 (stereo unspecified)	-3	-21	x	-7	6	18
Cc1ccc(C(=O)c2oc3ccccc3c2NC(=O)c2cc(-c3cc(C)ccc3O)n[nH]2)cc1	8	10	x	9	16	-6
CCC(=O)Nc1ccc2c(c1)C(=O)c1ccccc1C2=O	7	-1	94	3	21	69*
CN1c2ccsc2/C(=N/Nc2ccc(F)cc2)CS1(=O)=O	1	-5	126	-2	5	65*
O=C(Nc1ccc(-c2nc3ccccc3s2)c(O)c1)C1=COCCO1	6	-62	108	0	5	8
CSc1nsc2nc(=O)c(/C=C3\C(C)=Nc4ccc(C)cc43)c(N)n12	11	2	85	6	42*	12
Cc1ccccc1NC(=O)c1ccc(Cl)c(NC(=O)c2ccncc2)c1	7	-6	101	0	12	48*
COc1ccccc1NC(=O)CSc1nnc2ccc(-c3cccnc3)nn12	4	-1	103	-3	8	58*
O=C(Nc1nccs1)c1ccc2nccnc2c1	0	-4	94	-2	5	53*
CC(C)CN1CCC(=O)N([C@H](CO)Cc2ccccc2)CC1	x	x	x	x	x	0

Source: PubChem BioAssay
